Measurements taken from publication PMC3020727 (The Journal of Biological Chemistry, 2010).

Assays:
RbAp48 [1] = conditions: RbAp48 expressed in a reticulocyte lysate; cited from earlier work
[2] = test system: RbAp48 mutants (E126A/E179A; E231A/D248A/N277A/E319A); assay: Pulldown of in vitro translated 35S-labeled mutant RbAp48 by biotinylated FOG-1-; type: binding
Procedure, shortened: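 ³⁵S-labeled RbAp48 mutants made by coupled in vitro transcription/translation in rabbit reticulocyte lysate. About 10 μg biotinylated FOG-1-(1–15) on high-capacity streptavidin beads, in Tris pH 7.4, 300 mm NaCl, 0.5% IGEPAL and EDTA-free protease inhibitor. Lysate (15 μl, plus 45 μl ³⁵S-MTA-1 where stated) with 250 μl beads, 1 h, 4 °C. Bare-bead control; 10% input. Five washes; SDS-PAGE and autoradiography.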

RbAp48 [3] = assay: Binding of MBD3 N-terminal peptide to RbAp48; conditions: data not shown

Substance: FOG-1-(1–15): chemically synthesized peptide, the 15 N-terminal amino acids of FOG-1
- interaction with RbAp48 in GST pulldown assays (RbAp48 [1]): can interact
- pulldown of E126A/E179A mutant RbAp48 in the presence of MTA-1 ([2]; 45 μl lysate with 35S-labeled MTA-1 added, Fig. 5B lane 10): could be recruited

Substance: MERKRWECPALPQGW [N-terminal peptide derived from MBD3]
- binding to RbAp48 (RbAp48 [3]): does not bind measurably

Substance: biotinylated FOG-1-(1–15): FOG-1-(1–15) peptide bearing an N-terminal biotin tag, immobilized on streptavidin
- pulldown of quadruple-point mutant RbAp48 (Glu-231, Asp-248, Asn-277, Glu-319) ([2]; biotinylated peptide on streptavidin beads, Fig. 5A): disrupts binding
